Screening results deposited in PubChem BioAssay by Broad Institute.
ERAP1 inh: ERAP1 (human) enzyme inhibition; recombinant ERAP1, Leu-AMC fluorescence, 60 min; inhibition, % at 10.7 µM; hit rate 0.15% among 340,000;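 active means mean replicate inhibition of at least 30%, or all replicates individually reaching that 30% level; inactive means mean below 30% and not every replicate reaching it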;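 further: 0% = neutral control wells and 100% = L-leucinethiol positive control wells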
PGC1a acetyl inh: modulators of PGC1a acetylation; U2OS PGC1a acetylation, AlphaScreen anti-acetyl-lysine; with virally co-expressed GCN5 acetyltransferase; inhibition, % at 15.6 µM; hit rate 0.17% among 350,000; AID 651687;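 active means every replicate shows inhibition of at least 40%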;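 further: 0% = neutral control wells and 100% = positive control wells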
Cneo AK release: Cryptococcus neoformans lysis via adenylate kinase release. C. neoformans lysis, adenylate kinase release luminescence, 4 h; normalised: neutral wells 0, clomiphene wells 100. lysis activity, % at 15 µM. hit rate 0.2% among 360,000. AID 651654;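 active means mean lysis activity across replicates of at least 80%, whatever share of replicates individually reach that level; inactive means mean lysis activity below 80%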
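Test system: log-phase Cryptococcus neoformans yeast cells; Quantity: yeast cell density of 5 × 10^6 cells/mL; Buffer or medium: YPD; Doses: single compound concentration per well; Timing: 4 h at 37 °C static, read 1 h later; Measured by: AK luminescence; Read-out basis: lysis from increased AK signal; Control set: Clomiphene as positive control.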
FGF22 binding: shifts melting point of recombinant human FGF22; recombinant FGF22 thermal shift, SYPRO orange fluorescence; percent of sucrose octasulfate shift, DMSO zero; Q9HCT0; hit rate 1.5% among 340,000; activity (Tm shift, normalised), % at 9.99 µM;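 active means mean Tm shift, scaled 0 neutral to 100 positive control, at about 1.3% or above, every replicate too, limit read from the data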
Ecoli rRNA inh: selective bacterial rRNA inhibition in E. coli; E. coli WT GFP vs humanized-ribosome RFP mutants, fluorescence, 24 h; stronger effect = lower value; DMSO median 0, no signal -100; GFP signal change (wild-type ribosome), % (concentration not given with the values); hit rate 1.6% among 350,000; AID 720706;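 active means significant combined selectivity score with lowered wild-type GFP, culture density cut under 30%, mutant RFP and density less affected; inactive means any of these conditions unmet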
HIV Env fusion: inhibitors of HIV Env-mediated cell fusion | inhibition, % at 12.3 µM | HeLa-JRFL Env/CEM21 cell fusion, luciferase | hit rate 1.1% among 360,000;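 active means mean replicate inhibition score of at least 50 and every replicate individually at or above 50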;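 further: 0% = plate neutral controls and 100% = maraviroc near 300 nM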
* = called active by the depositor; x = no result given; [ ] = remark or other dose. Rows were chosen to be rich in hits. Some 3.5% of all compounds tested hit in one or more screens of this group.

SMILES | ERAP1 inh | PGC1a acetyl inh | Cneo AK release | FGF22 binding | Ecoli rRNA inh | HIV Env fusion
CC(C)CC#Cc1cnc2c(c1)C(=O)N([C@@H](C)CO)C[C@@H](C)[C@@H](CN(C)Cc1cccc(F)c1)O2 | 0 | -2 | 1 | 0 | 1 | 25[16.7 µM]
COc1ccc(N2C(=O)C(CC(=O)Nc3ccc(Cl)cc3)N(NC(=O)c3cccc(F)c3)C2=S)cc1 (stereo unspecified) | -1 | -1 | 1 | 0 | -17* | -62
O=C(Nc1ccc(Oc2ccccc2)cc1)c1csc([C@@H]2O[C@H](CO)[C@@H](O)[C@H]2O)n1 | -2 | x | -1 | 0 | -31* | 39
Cc1ccc(OCCn2cc(/C=N/NC(=O)c3ccncc3)c3ccccc32)cc1 | x | -7 | 0 | x | x | -5
CCC(=O)N1CCN(c2ccnc3cc(Cl)ccc23)CC1 | -2 | x | x | 0 | -8 | 29
CCC(C)(C)NC(=O)C(NS(=O)(=O)c1cccs1)c1ccccc1 (stereo unspecified) | 3 | 24 | 2 | 0 | 9 | 71*
C/C=C/c1ccc([C@@H]2[C@H]3CN(C(=O)Nc4ccc(OC)cc4)CCCCN3[C@H]2CO)cc1 | 0 | 6 | 114* | 0 | 0 | x
Cc1ccc2cc(CN(CCc3ccccc3)C(=S)NCCCN(C)C)c(=O)[nH]c2c1 | 0 | 8 | 2 | 0 | -26 | -2
CC(=Cc1ccccc1)C=C1SC(=S)N(CCCC(=O)Nc2ccc(C(=O)O)c(O)c2)C1=O | 9 | -8 | -3 | 2.6* | -45 | 11
Cc1cc2nc(-c3ccccc3)c(Cc3cccc(F)c3)n2c(C)c1Br | 1 | -8 | 12 | 0 | -11 | 74*
Cc1ccc(-n2ncc3c(SCc4ccccn4)ncnc32)c(C)c1 | -1 | x | x | 0 | -16* | -7
O=C(CSc1nnc(-c2n[nH]c3ccccc23)n1-c1ccccc1)Nc1cccc(Cl)c1 | x | -3 | x | x | x | 70*
CC(=O)c1ccc(N(C)C)cc1 | x | 4 | -2 | x | x | x
COC(=O)[C@]1(C)N[C@H](CN(C)S(=O)(=O)c2ccc(-c3ccccc3)cc2)[C@@H]2C(=O)N(Cc3ccccc3)C(=O)[C@@H]21 | 5 | x | 0 | 0 | 5 | 81*
CC(C)(C)NC(=O)C(c1ccc(F)cc1)N(Cc1ccco1)C(=O)c1csnn1 (stereo unspecified) | x | 0 | 3 | x | x | 4
Cn1cc([N+](=O)[O-])c(C(=O)Nc2ccn(C34CC5CC(CC(C5)C3)C4)n2)n1 | 1 | x | x | 0 | -26* | 9
Cc1ccc([C@H]2C[C@H](n3cc(COC(=O)c4ccccc4)nn3)[C@@H](O)CN2C(=O)c2cccs2)cc1 | -5 | -5 | 8 | 0 | -2 | 14
CCc1c(C)c(C#N)c2nc3ccccc3n2c1NCCCN(C)C | -3 | -12 | -2 | 0 | -5 | -8
COc1ccc(CCNc2ccc(C(CC(N)=O)NC(=O)Cc3ccc(Br)cc3)cc2[N+](=O)[O-])cc1 (stereo unspecified) | 6 | 15 | -2 | 0 | 11 | 74*
Fc1ccc(Nc2c3c(nc4ccccc24)CCC3)cc1 | -4 | 4 | -2 | 1.5* | -16 | 5
CCc1nnc(NS(=O)(=O)c2ccc(NC(=O)C(c3ccccc3)c3ccccc3)cc2)s1 | 1 | x | x | 1.5* | x | -12
CCOc1ccc(NC(=O)CN(C)C(=O)c2sc3ccccc3c2Cl)cc1OCC | -4 | x | 0 | 0 | -29* | 5
CN(C)CCN(Cc1ccco1)c1ccccn1 | 1 | 4 | x | 43* | 13 | x
COc1cc(NC(=O)C2=CC(c3cccs3)=NS(=O)(=O)N2C)cc(OC)c1OC | -1 | -11 | 0 | 0 | -7 | 4
Cc1ccc(C(=O)Nc2sc3c(c2C(=O)O)CCCCC3)o1 | x | 7 | -19 | x | x | x
